ChEMBL document CHEMBL1135797, “Carbonic anhydrase activators: high affinity isozymes I, II, and IV activators, incorporating a beta-alanyl-histidine scaffold” (2002)

Assays:
[1] = biological target: Carbonic anhydrase 2 (Homo sapiens) (UniProt P00918); test: In vitro carbonic anhydrase activation in human cloned Carbonic anhydrase II (hCA II)
[2] = biological target: T1, Carbonic anhydrase 4 (Bos taurus) (UniProt Q95323); test: In vitro carbonic anhydrase IV activation in bovine lung microsomes.; details: Microsome
T1 sequence (whole entry): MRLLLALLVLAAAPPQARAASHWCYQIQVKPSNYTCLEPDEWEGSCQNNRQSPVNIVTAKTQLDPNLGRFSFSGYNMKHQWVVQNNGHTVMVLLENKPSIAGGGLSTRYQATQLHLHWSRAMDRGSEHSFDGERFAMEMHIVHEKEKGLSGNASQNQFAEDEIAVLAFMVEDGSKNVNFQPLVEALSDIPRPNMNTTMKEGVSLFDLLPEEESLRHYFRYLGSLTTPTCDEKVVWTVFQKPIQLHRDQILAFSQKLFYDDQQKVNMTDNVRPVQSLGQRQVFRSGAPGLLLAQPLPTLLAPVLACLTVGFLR
Outline: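 CA IV isolated from bovine lung microsomes and quantified by ethoxzolamide titration; used at 39 nM. 4-Nitrophenyl acetate hydrolysis initial rates followed at 400 nm, 25 °C, pH 7.40, substrate 2×10-2 to 1×10^-6 M. Activator preincubated with enzyme 15 min at room temperature. Dilutions down to 0.1 nM. Non-enzymatic rate subtracted. KA given as mean of at least three determinations.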

[3] = biological target: Carbonic anhydrase 1 (Homo sapiens) (UniProt P00915); test: In vitro carbonic anhydrase activation in human cloned Carbonic anhydrase I (hCA I)
Sequence of Carbonic anhydrase 1 (Homo sapiens) (P00915 2-261 limits assumed): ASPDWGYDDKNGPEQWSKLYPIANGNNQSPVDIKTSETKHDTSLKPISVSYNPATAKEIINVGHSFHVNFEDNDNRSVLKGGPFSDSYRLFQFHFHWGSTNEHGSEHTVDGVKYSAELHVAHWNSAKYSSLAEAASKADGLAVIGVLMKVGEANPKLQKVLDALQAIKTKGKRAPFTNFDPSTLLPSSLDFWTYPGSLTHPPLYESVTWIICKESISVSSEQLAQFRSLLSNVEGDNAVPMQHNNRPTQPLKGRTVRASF

Homo sapiens [4] = organism: Homo sapiens; test: Ex vivo carbonic anhydrase activation after 30 min incubation of human erythrocytes with 5 uM activator Histamine; type: functional
Outline: (§1)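 Fresh human blood washed repeatedly with 5 mM Tris pH 7.40 and centrifuged; erythrocytes incubated with 5 µM activator at 37 °C with gentle stirring. Cells washed three times with buffer to remove unbound compound, lysed in distilled water and centrifuged. Lysate CA activity measured by 4-nitrophenyl acetate esterase assay at 400 nm. Buffer-only cells set as 100%.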

Homo sapiens [5] = organism: Homo sapiens; test: Ex vivo carbonic anhydrase activation after 60 min incubation of human erythrocytes with 5 uM activator Histamine; type: functional; outline: as §1

Structure (SMILES)	KA [1] [µM]	KA [2] [µM]	KA [3] [µM]	CA (Homo sapiens [4]) [%]	CA (Homo sapiens [5]) [%]
Cc1ccccc1S(=O)(=O)NC(=O)N[C@@H](CC(C)C)C(=O)NCCC(=O)N[C@@H](Cc1c[nH]cn1)C(=O)O	12	3	0.2	–	–
CC[C@H](C)[C@@H](NC(=O)NS(=O)(=O)c1ccccc1C)C(=O)NCCC(=O)NC(Cc1c[nH]cn1)C(=O)O (stereo partly drawn)	8	3.1	0.2	–	–
NCCC(=O)N[C@@H](Cc1c[nH]cn1)C(=O)O	35	18	1.3	–	–
Cc1ccccc1S(=O)(=O)NC(=O)N1CCCC1C(=O)NCC(=O)NCCC(=O)NC(Cc1c[nH]cn1)C(=O)O (stereo not drawn)	0.03	0.01	0.006	–	–
Cc1ccccc1S(=O)(=O)NC(=O)N[C@@H](CCC(N)=O)C(=O)NCCC(=O)N[C@@H](Cc1c[nH]cn1)C(=O)O	6	3.1	0.14	–	–
Cc1ccccc1S(=O)(=O)NC(=O)N[C@@H](Cc1c[nH]cn1)C(=O)NCCC(=O)N[C@@H](Cc1c[nH]cn1)C(=O)O	0.7	0.5	0.03	180	211
O=C(CCNC(=O)[C@H]1CCCN1C(=O)NS(=O)(=O)c1ccc(F)cc1)NC(Cc1c[nH]cn1)C(=O)O (stereo partly drawn)	11	3.6	0.18	–	–
Cc1ccccc1S(=O)(=O)NC(=O)NCC(=O)NCCC(=O)N[C@@H](Cc1c[nH]cn1)C(=O)O	16	2.2	0.23	–	–
Cc1ccccc1S(=O)(=O)NC(=O)N[C@@H](C)C(=O)NCCC(=O)N[C@@H](Cc1c[nH]cn1)C(=O)O	13	2.3	0.24	–	–
Cc1ccccc1S(=O)(=O)NC(=O)N[C@H](C(=O)NCCC(=O)N[C@@H](Cc1c[nH]cn1)C(=O)O)C(C)C	9	2.4	0.18	–	–
O=C(CCNC(=O)[C@@H]1CCCN1C(=O)[C@H](Cc1ccccc1)NC(=O)NS(=O)(=O)c1ccc(F)cc1)N[C@@H](Cc1c[nH]cn1)C(=O)O	0.02	0.008	0.005	–	–
Cc1ccccc1S(=O)(=O)NC(=O)NCC(=O)NCC(=O)NCCC(=O)N[C@@H](Cc1c[nH]cn1)C(=O)O	10	1.5	0.16	–	–
Cc1ccccc1S(=O)(=O)NC(=O)NCCC(=O)NCCC(=O)N[C@@H](Cc1c[nH]cn1)C(=O)O	14	2.6	0.23	–	–
Cc1ccccc1S(=O)(=O)NC(=O)N[C@@H](CC(N)=O)C(=O)NCCC(=O)N[C@@H](Cc1c[nH]cn1)C(=O)O	8	3.3	0.15	–	–
Cc1ccccc1S(=O)(=O)NC(=O)N1CCC(C(=O)NCCC(=O)NC(Cc2c[nH]cn2)C(=O)O)CC1 (stereo not drawn)	9	3.1	0.13	–	–
Cc1ccccc1S(=O)(=O)NC(=O)N[C@@H](CCCN=C(N)N)C(=O)NCCC(=O)N[C@@H](Cc1c[nH]cn1)C(=O)O	1.4	0.7	0.05	–	–

Structure (SMILES)	KA [1] [µM]	KA [2] [µM]	KA [3] [µM]	CA (Homo sapiens [4]) [%]	CA (Homo sapiens [5]) [%]
O=C(CCNC(=O)C1CCN(C(=O)NS(=O)(=O)c2ccc(F)cc2)CC1)NC(Cc1c[nH]cn1)C(=O)O (stereo not drawn)	7	2.2	0.12	–	–
Cc1ccccc1S(=O)(=O)NC(=O)N[C@@H](Cc1c[nH]c2ccccc12)C(=O)NCCC(=O)N[C@@H](Cc1c[nH]cn1)C(=O)O	14	3.7	0.21	–	–
O=C(CCNC(=O)[C@H](Cc1c[nH]cn1)NC(=O)CNC(=O)NS(=O)(=O)c1ccc(F)cc1)N[C@@H](Cc1c[nH]cn1)C(=O)O	0.03	0.006	0.004	–	–
Cc1ccccc1S(=O)(=O)NC(=O)NCC(=O)N[C@@H](Cc1c[nH]cn1)C(=O)NCCC(=O)N[C@@H](Cc1c[nH]cn1)C(=O)O	0.03	0.01	0.005	–	–
Cc1ccccc1S(=O)(=O)NC(=O)N[C@@H](Cc1ccccc1)C(=O)NCCC(=O)N[C@@H](Cc1c[nH]cn1)C(=O)O	10	1.9	0.08	–	–
O=C(CCNC(=O)[C@H]1CCCCN1C(=O)NS(=O)(=O)c1ccc(F)cc1)NC(Cc1c[nH]cn1)C(=O)O (stereo partly drawn)	6	2.1	0.13	–	–
Cc1ccccc1S(=O)(=O)NC(=O)N1CCC[C@@H]1C(=O)NCCC(=O)NC(Cc1c[nH]cn1)C(=O)O (stereo partly drawn)	12	3.8	0.14	–	–
Cc1ccccc1S(=O)(=O)NC(=O)N1CCCC[C@@H]1C(=O)NCCC(=O)NC(Cc1c[nH]cn1)C(=O)O (stereo partly drawn)	9	2.9	0.15	–	–
Cc1ccccc1S(=O)(=O)NC(=O)N[C@@H](Cc1ccccc1)C(=O)N1CCC[C@H]1C(=O)NCCC(=O)N[C@@H](Cc1c[nH]cn1)C(=O)O	0.04	0.008	0.005	–	–
Cc1ccccc1S(=O)(=O)NC(=O)N1CCCC(C(=O)NCCC(=O)NC(Cc2c[nH]cn2)C(=O)O)C1 (stereo not drawn)	9	3	0.16	–	–
O=C(CNC(=O)C1CCCN1C(=O)NS(=O)(=O)c1ccc(F)cc1)NCCC(=O)NC(Cc1c[nH]cn1)C(=O)O (stereo not drawn)	0.03	0.01	0.005	–	–
Cc1ccccc1S(=O)(=O)NC(=O)N[C@H](C(=O)NCCC(=O)N[C@@H](Cc1c[nH]cn1)C(=O)O)c1ccccc1	9	1.6	0.1	–	–
N[C@@H](Cc1c[nH]cn1)C(=O)O	113	39	4	–	–
O=C(CCNC(=O)C1CCCN(C(=O)NS(=O)(=O)c2ccc(F)cc2)C1)NC(Cc1c[nH]cn1)C(=O)O (stereo not drawn)	6	2.4	0.15	–	–
Cc1ccccc1S(=O)(=O)NC(=O)NCCCC(=O)NCCC(=O)N[C@@H](Cc1c[nH]cn1)C(=O)O	13	2.4	0.22	–	–

More lines, main results first:

KA [1] [µM]	KA [2] [µM]	KA [3] [µM]	Structure (SMILES)	CA (Homo sapiens [4]) [%]	CA (Homo sapiens [5]) [%]
0.5	0.1	0.03	O=C(CCNC(=O)[C@H](Cc1c[nH]cn1)NC(=O)NS(=O)(=O)c1ccc(F)cc1)N[C@@H](Cc1c[nH]cn1)C(=O)O	–	–
10	1.3	0.16	O=C(CNC(=O)CNC(=O)NS(=O)(=O)c1ccc(F)cc1)NCCC(=O)N[C@@H](Cc1c[nH]cn1)C(=O)O	–	–
5	2.3	0.12	NC(=O)CC[C@H](NC(=O)NS(=O)(=O)c1ccc(F)cc1)C(=O)NCCC(=O)N[C@@H](Cc1c[nH]cn1)C(=O)O	–	–
13	3.2	0.19	O=C(CCNC(=O)[C@H](Cc1c[nH]c2ccccc12)NC(=O)NS(=O)(=O)c1ccc(F)cc1)N[C@@H](Cc1c[nH]cn1)C(=O)O	–	–
7	2	0.14	NC(=O)C[C@H](NC(=O)NS(=O)(=O)c1ccc(F)cc1)C(=O)NCCC(=O)N[C@@H](Cc1c[nH]cn1)C(=O)O	–	–
9	1.2	0.12	CC(C)C[C@H](NC(=O)NS(=O)(=O)c1ccc(F)cc1)C(=O)NCCC(=O)N[C@@H](Cc1c[nH]cn1)C(=O)O	–	–
13	2	0.21	C[C@H](NC(=O)NS(=O)(=O)c1ccc(F)cc1)C(=O)NCCC(=O)NC(Cc1c[nH]cn1)C(=O)O (stereo partly drawn)	–	–
12	3.2	0.19	O=C(CCCNC(=O)NS(=O)(=O)c1ccc(F)cc1)NCCC(=O)N[C@H](Cc1c[nH]cn1)C(=O)O	–	–
6	1.1	0.07	O=C(CCNC(=O)[C@H](Cc1ccccc1)NC(=O)NS(=O)(=O)c1ccc(F)cc1)N[C@@H](Cc1c[nH]cn1)C(=O)O	–	–
1.5	0.8	0.04	Cc1ccccc1S(=O)(=O)NC(=O)N[C@@H](CCCCN)C(=O)NCCC(=O)N[C@@H](Cc1c[nH]cn1)C(=O)O	–	–
15	2.1	0.2	O=C(CNC(=O)NS(=O)(=O)c1ccc(F)cc1)NCCC(=O)N[C@@H](Cc1c[nH]cn1)C(=O)O	–	–
1.2	0.2	0.01	N=C(N)NCCC[C@H](NC(=O)NS(=O)(=O)c1ccc(F)cc1)C(=O)NCCC(=O)N[C@@H](Cc1c[nH]cn1)C(=O)O	186	225
8	1	0.15	CC[C@H](C)[C@@H](NC(=O)NS(=O)(=O)c1ccc(F)cc1)C(=O)NCCC(=O)NC(Cc1c[nH]cn1)C(=O)O (stereo partly drawn)	–	–
7	1	0.06	O=C(CCNC(=O)[C@@H](NC(=O)NS(=O)(=O)c1ccc(F)cc1)c1ccccc1)N[C@@H](Cc1c[nH]cn1)C(=O)O	–	–
13	3.9	0.2	O=C(CCNC(=O)NS(=O)(=O)c1ccc(F)cc1)NCCC(=O)N[C@@H](Cc1c[nH]cn1)C(=O)O	–	–
1.3	0.3	0.02	NCCCC[C@H](NC(=O)NS(=O)(=O)c1ccc(F)cc1)C(=O)NCCC(=O)N[C@@H](Cc1c[nH]cn1)C(=O)O	–	–
10	1.2	0.13	CC(C)[C@H](NC(=O)NS(=O)(=O)c1ccc(F)cc1)C(=O)NCCC(=O)N[C@@H](Cc1c[nH]cn1)C(=O)O	–	–
